In ChEMBL document CHEMBL1146795, “Synthesis and antiangiogenic activity of exo-olefinated deoxoartemisinin derivatives” (Bioorg Med Chem Lett, 2004) one finds inhibition and IC50 data, which are given here for eight compounds.

The nature of experiment [1]: Antiangiogenic activity against chorioallantoic membrane (CAM) assay at 10 ug/egg. Type of experiment: functional, tissue-based.
In experiment [2] the test system is HUVEC. The experiment can be described thus: Antiangiogenic activity against HUVEC cells in HUVEC(Human Umbilical Vein Endothelial Cells) proliferation assay usingMTT colorimetric method. Type of experiment: functional, cell-based. In a few lines: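 HUVEC growth measured by MTT colorimetric read-out. IC50 taken from a nonlinear regression fit with r2 > 0.9.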

For experiment [3], the system named is HUVEC. The experiment can be described thus: Antiangiogenic activity to suppress the growth factor induced tube formation byHUVEC on Matrigel was assessed at the concentration of 10 ug/mL. Type of experiment: functional. To be noted: Homo sapiens.

Structures are written as SMILES. Converted amounts (≈) assume the structure as drawn.

`CCC/C(Br)=C1\O[C@@H]2OC3(C)CC[C@H]4[C@H](C)CC[C@@H]([C@H]1C)[C@@]24OO3` (single isomer, unassigned): the inhibition (usually the relative decrease from the control value, in per cent) in experiment [1] is 57%. Moreover, the 50% inhibitory concentration (IC50) (in general, the concentration that gives 50% inhibition) with HUVEC [2] came to 1.5 µg/mL (≈ 3.74 µM). In the experiment with HUVEC [3], this compound showed an inhibition at 10 µg/mL of 39%.
For the compound `C[C@@H]1CC[C@H]2[C@@H](C)/C(=C\c3ccccc3)O[C@@H]3OC4(C)CC[C@@H]1[C@]32OO4` (single isomer, unassigned), the inhibition in experiment [1] stood at 10%. The compound further showed an IC50 in the experiment with HUVEC [2] of 1.9 µg/mL (≈ 5.33 µM). The compound further registered an inhibition at 10 µg/mL in the experiment on HUVEC [3] of 10%.
Take `CC(C)=C1O[C@@H]2OC3(C)CC[C@H]4[C@H](C)CC[C@@H]([C@H]1C)[C@@]24OO3` (single isomer, unassigned): the inhibition in experiment [1] came out at 29%. In addition, the midpoint of inhibition with HUVEC [2], the IC50, lay at 2.3 µg/mL (≈ 7.46 µM). In the experiment with HUVEC [3], this compound came in with an inhibition at 10 µg/mL of 13%.
The matching figures for `C[C@@H]1CC[C@H]2[C@@H](C)C(=Cc3ccccc3)O[C@@H]3OC4(C)CC[C@@H]1[C@]32OO4` (single isomer, unassigned): 5%, 2.3 µg/mL (≈ 6.45 µM) and 10%.
On the same counts, the results for `CCC/C(Br)=C1/O[C@@H]2OC3(C)CC[C@H]4[C@H](C)CC[C@@H]([C@H]1C)[C@@]24OO3` (single isomer, unassigned) are 8%, 1.9 µg/mL (≈ 4.73 µM) and 10%.
In experiment [1], `C/C(Br)=C1/O[C@@H]2OC3(C)CC[C@H]4[C@H](C)CC[C@@H]([C@H]1C)[C@@]24OO3` (single isomer, unassigned) had an inhibition of 43%. This compound also registered an IC50 in the experiment on HUVEC [2] of 25.4 µg/mL (≈ 68 µM). The compound further registered an inhibition at 10 µg/mL in the experiment with HUVEC [3] of 32%.
In the case of `C/C(Br)=C1\O[C@@H]2OC3(C)CC[C@H]4[C@H](C)CC[C@@H]([C@H]1C)[C@@]24OO3` (single isomer, unassigned), the inhibition in experiment [1] is 50%. Further, half-maximal inhibition in the experiment with HUVEC [2] (IC50) required 4.5 µg/mL (≈ 12.1 µM). Further, in the experiment on HUVEC [3], the inhibition at 10 µg/mL came to 65%.
The matching figures for `C[C@@H]1CC[C@H]2[C@@H](C)/C(=C\Br)O[C@@H]3O[C@]4(C)CC[C@@H]1[C@]32OO4`: 80%, 4.8 µg/mL (≈ 13.4 µM) and 25%.
